Compound activity deposited in PubChem BioAssay by several laboratories.
HKDC1 inh – blocks human hexokinase HKDC1 activity | recombinant HKDC1, G6PDH/diaphorase resazurin coupled fluorescence | inhibition, % at 20 µM | 340,000 tested, 0.16% active | AID 493160;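 active means inhibition above about 35% when tested at 20 µM, limit read from the data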
Target sequence (Q2TB90 whole entry, looked up): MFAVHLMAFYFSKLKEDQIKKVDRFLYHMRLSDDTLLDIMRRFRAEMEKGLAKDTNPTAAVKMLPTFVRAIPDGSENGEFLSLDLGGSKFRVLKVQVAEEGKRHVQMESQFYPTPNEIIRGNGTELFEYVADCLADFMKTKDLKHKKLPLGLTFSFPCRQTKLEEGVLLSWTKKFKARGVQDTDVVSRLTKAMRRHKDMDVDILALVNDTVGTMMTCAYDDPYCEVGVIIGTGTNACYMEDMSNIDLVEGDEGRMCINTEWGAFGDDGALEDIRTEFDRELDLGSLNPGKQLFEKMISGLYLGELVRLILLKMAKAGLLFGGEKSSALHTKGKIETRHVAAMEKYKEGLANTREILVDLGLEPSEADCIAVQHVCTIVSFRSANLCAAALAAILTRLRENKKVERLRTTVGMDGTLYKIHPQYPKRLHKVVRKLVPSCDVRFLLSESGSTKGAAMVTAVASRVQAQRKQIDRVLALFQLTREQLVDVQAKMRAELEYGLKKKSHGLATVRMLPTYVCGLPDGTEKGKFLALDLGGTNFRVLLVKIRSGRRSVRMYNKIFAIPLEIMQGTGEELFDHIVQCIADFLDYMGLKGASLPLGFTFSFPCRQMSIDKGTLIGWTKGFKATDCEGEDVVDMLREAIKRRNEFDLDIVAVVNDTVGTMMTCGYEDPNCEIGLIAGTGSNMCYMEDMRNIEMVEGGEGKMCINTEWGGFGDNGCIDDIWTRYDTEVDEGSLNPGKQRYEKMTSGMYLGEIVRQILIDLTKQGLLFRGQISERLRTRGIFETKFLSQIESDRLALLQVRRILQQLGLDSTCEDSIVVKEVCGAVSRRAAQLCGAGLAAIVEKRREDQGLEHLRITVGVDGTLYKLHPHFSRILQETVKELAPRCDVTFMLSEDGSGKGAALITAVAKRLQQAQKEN
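Material: recombinant HKDC1 hexokinase; Amount: HKDC1 at 5 µg/mL; Medium: Tris pH 8.0 buffer with MgCl2, Tween-20, BSA, BME; Schedule: 90 min reaction incubation at room temperature, dark; Technique: coupled resazurin fluorescence, excitation 525 nm, emission 613 nm.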
PfG6PD inh – PfG6PD (Plasmodium falciparum) enzyme inhibition; PfGluPho enzyme, NADPH resazurin-diaphorase fluorescence; inhibition, % at 20 µM; 350,000 tested, 0.78% active; AID 504690;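 active means inhibition reaching at least a set limit at 20 µM in the primary screen, cut at about 59% in these data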
ATG4B inh – blocks human ATG4B protease cleavage of LC3 substrate. 340,000 tested, 0.51% active. AID 504462. ATG4B cleavage of LC3-PLA2, NBD-HPC fluorescence, 1 h. inhibition, % at 8.33 µM. Q9Y4P1; in the data active means inhibition above about 40%
T cell HTS – T cell immune modulation candidate. response (vesicle binding), % at 7 µM. 2C CD8+ T cell-vesicle binding, flow cytometry; active compounds read low. 330,000 tested, 0.068% active;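 active means response, share of CD8 T cells binding vesicles, and their 90th percentile fluorescence all below set limits, cut at about 80% in these data, passing the limit was not always enough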;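 further: values below 100% mean blocked vesicle binding to the CD8+ T cells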
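System: murine 2C transgenic CD8+ T lymphocytes; also added: QL9-loaded Drosophila micro-vesicles; times: binding 1.5 h at 37 °C; measured by: flow cytometry, PE anti-B7-1 (FL2) versus Alexa647 anti-CD8 (FL8), PFA-fixed; control set: Peptide-free naked vesicles (low) and QL9 vesicles with 0.7% DMSO vehicle (high)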
PKA-R1A activ – activates the PKA-R1A holoenzyme complex; AID 504707; PKA-R1A dissociation, Cy5-IP20 fluorescence polarization; scaled: DMSO 0%, 113 µM cGMP 100%; 340,000 tested, 0.083% active; activation, % at 11.4 µM; P00514+P68181;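 active means percent activation above the mean of all tested compounds plus 3 SD, cut at about 19% in these data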;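 further: higher means more PKAc released from R1A so a rise in polarization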
PKA-R2B act – PKA-R2B complex activation; AID 504700; 340,000 tested, 0.079% active; P22694+P31323; activation, % at 11.4 µM; PKA-R2B holoenzyme dissociation, Cy5-IP20 fluorescence polarization; R2B truncated from residue 108, S112A mutant; 0% DMSO only, 100% 113 µM cGMP;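 active means activation above a cutoff set at the mean over all compounds plus 3 SD, cut at about 18% in these data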;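 further: higher means more holoenzyme dissociation and a rise in polarization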
PfGluPho conf – PfG6PD inhibition, single-dose confirmed; shares compounds with PfG6PD inh; recombinant PfGluPho, NADPH-diaphorase-resazurin fluorescence; inhibition, % at 20 µM; 2,400 tested, 34% active; AID 504753;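 active means inhibition of at least 50% at 20 µM in any single replicate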
Diaph ctr 10uM – diaphorase inhibition or oxidation at 10 uM NADPH; shares compounds with PfG6PD inh; diaphorase-coupled resazurin reduction, fluorescence, NADPH 10 uM; inhibition, % at 20 µM; 820 tested, 39% active;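 active means average inhibition reaching 50% or more with the compound at 20 µM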;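 further: resorufin red fluorescence formed as diaphorase reduces resazurin using NADPH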
Diaph ctr 30uM – inhibits diaphorase or oxidizes, flagging false PfG6PD hits | shares compounds with PfG6PD inh | Diaphorase/resazurin coupled assay, resorufin fluorescence, 30 uM NADPH | inhibition, % at 20 µM | 820 tested, 29% active;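 active means inhibition averaging 50% or more, tested at 20 µM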
Large screens that a line does not name were inactive (follow-up assays come after a bar, where shown). Rows were chosen to be rich in hits. Some 1.6% of all compounds tested hit in one or more screens of this group.

COc1ccc(/C=N/NC(=O)C(=O)N2CCCCCC2)cc1O	none
CC(NC(=O)c1ccco1)c1nc(-c2ccc(C(C)(C)C)cc2)no1 (stereo not drawn)	PfG6PD inh 66 | PfGluPho conf inactive
CC(C)[C@H](Nc1nc(-c2ccccc2)nc2c1oc1ccccc12)C(=O)O	none
COc1ccc2c(c1)c1ccc3c(c1n2C)C(=O)C=CC3=O	none (no result: T cell HTS)
Cc1ccc(C(=O)Nc2ccc(NC(=O)c3ccco3)c(C)c2)cc1	none
O=C1CC(N2CCN(c3ccc(O)cc3)CC2)C(=O)N1c1ccc2c(c1)OCO2 (stereo not drawn)	PfG6PD inh 60 | PfGluPho conf inactive
CC(=O)N1CCN(c2ccc(NC(=O)c3ccc4c(c3)OCCO4)cc2Cl)CC1	PfG6PD inh 67 | PfGluPho conf inactive
Cc1ccc(C(=O)Nc2ccc(O)cc2C(=O)O)cc1	PfG6PD inh 65.5 | PfGluPho conf inactive
O=C(c1cc(COc2ccc(F)cc2Cl)on1)N1CCc2sccc2C1	none
COc1ccccc1N(C)S(=O)(=O)c1ccc(C(=O)NCc2ccccc2CN2CCCC2)cc1	none (no result: T cell HTS)
CCSc1nnc(NC(=O)c2ccccc2)s1	PfG6PD inh 62 | PfGluPho conf inactive
CN(Cc1ccccc1F)C(=O)COc1ccc(C(=O)c2ccccc2)cc1	none
COc1ccc(CNC(=O)C2CCN(S(=O)(=O)c3ccc4c(c3)CC(C)N4C(=O)C3CC3)CC2)cc1 (stereo not drawn)	none
O=c1c(O)c(-c2cc(O)c(O)c(O)c2)oc2cc(O)cc(O)c12	PfG6PD inh 67 | PfGluPho conf inactive
O=c1[nH]c2cc3c(cc2cc1CN(Cc1ccccc1)Cc1nnnn1Cc1ccco1)OCCO3	PfG6PD inh 76.2 (no result: T cell HTS) | PfGluPho conf inactive
COc1cc(CNc2ccc(O)cc2)cc(Br)c1OCc1ccccc1F	PfG6PD inh 60.2 | PfGluPho conf inactive
COc1ccc(C2(CNC(=O)c3ccc(OC)c([N+](=O)[O-])c3)CCCCC2)cc1OC	PfG6PD inh 85 | PfGluPho conf 53 | Diaph ctr 10uM 54 | Diaph ctr 30uM inactive
CCN(CC)CCNC(=O)c1ccc(NC(=O)/C=C/c2ccc3ccccc3n2)cc1	none
Cc1cc(NC(=O)C(C)SCC(=O)N(C)Cc2ccccc2F)no1 (stereo not drawn)	none
COc1ccc(Br)cc1/C=N/NC(=O)CNC(=O)C1COc2ccccc2O1 (stereo not drawn)	PfG6PD inh 119.1 | PfGluPho conf 102.7 | Diaph ctr 10uM 97.0 | Diaph ctr 30uM 76.5
CN(C1CCCCC1)S(=O)(=O)c1cn(C)c(=O)n(C)c1=O	none
Cc1ccc(N(Cc2cc(=O)[nH]c3ccccc23)C(=O)CCl)c(C)c1	none
Cc1ccc(N=Cc2ccc[nH]2)c(O)c1	PfG6PD inh 76.7 | PfGluPho conf inactive
Nc1cc(N)c(OCC(F)(F)F)cc1OCC(F)(F)F	PfG6PD inh 99 | PfGluPho conf 94 | Diaph ctr 10uM inactive | Diaph ctr 30uM inactive
O=C(c1ccc(OC2CCN(Cc3ccc(F)cc3)CC2)cc1)N1CCCC1	none
O=c1[nH]c2ccc(NS(=O)(=O)c3ccc(F)c(Cl)c3)cc2[nH]1	PfG6PD inh 63 | PfGluPho conf inactive
CCOc1ccccc1Oc1nc(-c2ccccc2O)nc2ccccc12	PfG6PD inh 86 | PfGluPho conf inactive
O=C(CNC(=O)c1ccc(Br)cc1)NCC(=O)OCC(=O)c1ccc([N+](=O)[O-])cc1	PfG6PD inh 67 | PfGluPho conf 57 | Diaph ctr 10uM inactive | Diaph ctr 30uM inactive
O=S(=O)(Nc1c(O)ccc2ccccc12)c1ccccc1	PfG6PD inh 74.9 | PfGluPho conf 51.6 | Diaph ctr 10uM inactive | Diaph ctr 30uM inactive
Cc1ccc(S(=O)(=O)CCCS(=O)(=O)c2ccc(C)cc2)cc1	none
O=C(O)CNS(=O)(=O)c1ccc2c3c(cccc13)C(=O)N2	none
O=C(CCCn1c(=S)[nH]c2cc3c(cc2c1=O)OCO3)NCc1ccccc1Cl	none
CCc1ccccc1NC(=O)CCc1c(C)nn(-c2ccc(N3CCOCC3)nn2)c1C	none
Cc1ccc(C2=CSC3=NCCN23)c(C)c1	PfG6PD inh 62.5 | PfGluPho conf inactive
O=[N+]([O-])c1ccc(C(O)CN2CCN(c3ccccc3)CC2)cc1 (stereo not drawn)	none
O=C1CCCC(=O)C1C(c1ccc(Cl)cc1)C1C(=O)CCCC1=O	PfG6PD inh 77.3 | PfGluPho conf inactive
COC(=O)CCC(=O)OC1(C)C(=O)C=C2C=C(C3CC3)N(c3ccc(CO)cc3)C=C2C1=O (stereo not drawn)	none (no result: HKDC1 inh, PfG6PD inh, ATG4B inh, PKA-R1A activ, PKA-R2B act)
COc1ccc(CC(=O)NCCc2ccc(S(N)(=O)=O)cc2)cc1	none
CCN1CCN(c2nc(C)nc3c2sc(=S)n3C)CC1	PfG6PD inh 76 (no result: T cell HTS) | PfGluPho conf 62 | Diaph ctr 10uM inactive | Diaph ctr 30uM inactive
O=C(Nc1nc2c(s1)CCCC2)c1ccc2ncsc2c1	PfG6PD inh 65.2 | PfGluPho conf inactive
CC1(OC(=O)C2CCCC2)C(=O)C=C2C=C(c3ccsc3)N(C3CCCCC3)C=C2C1=O (stereo not drawn)	none
COc1ccc(OC)c(/C=C/C(=O)OCC(=O)NCc2cccs2)c1	none
CCCCCC(=O)NC(NC(=S)NC1CCS(=O)(=O)C1)C(Cl)(Cl)Cl (stereo not drawn)	PfG6PD inh 63 | PfGluPho conf inactive
Cc1ccc(S(=O)(=O)N(Cc2ccccc2)c2ccccc2C(=O)N2CCCCC2)cc1	none
CCOC(=O)N=Nc1c2ccccc2c2nc3no[nH]c3nc12	PfG6PD inh 69.3 (no result: T cell HTS, PKA-R1A activ, PKA-R2B act) | PfGluPho conf 60.6 | Diaph ctr 10uM 50.9 | Diaph ctr 30uM 50.9
COc1ccc(C(=O)NC2CCCc3ccccc32)cc1[N+](=O)[O-] (stereo not drawn)	none
CC(=O)c1cccc(NC(=O)c2ccccc2OCc2ccc(F)cc2)c1	none
COc1ccc(Cn2nnnc2C(c2cccs2)N2CCN(c3ccccc3)CC2)cc1 (stereo not drawn)	none
O=C(c1cccc(Oc2c(Cl)cccc2[N+](=O)[O-])c1)N1CCOCC1	none
C#CCOCC1CNC(=S)O1 (stereo not drawn)	none (no result: HKDC1 inh, ATG4B inh, T cell HTS)
CC(C)c1[nH]nc2c1C(c1cccc(OC(=O)N3CCOCC3)c1)C(C#N)=C(N)O2 (stereo not drawn)	none
CC1(NC(=O)NCCCCCCNC(=O)NC2(C)CCS(=O)(=O)C2)CCS(=O)(=O)C1 (stereo not drawn)	none
CSc1nc(=NC(C)=O)ss1	PfG6PD inh 68 | PfGluPho conf inactive
Cc1cc(C)n2nc(C(=O)OCC(=O)Nc3cc(S(=O)(=O)N4CCOCC4)ccc3Cl)nc2n1	none (no result: T cell HTS)
